The values that follow come from ChEMBL document CHEMBL5543129, “Peptide Inhibitor Targeting the Extraterminal Domain in BRD4 Potently Suppresses Breast Cancer Both In Vitro and In Vivo” (J Med Chem, 2024).

The source made the active and inactive calls. The rule behind the calls is not given here. Square brackets hold non-standard residues; d marks the D form. Peptide text beside a SMILES is read from it. Hyp = O=C(O)[C@@H]1C[C@@H](O)CN1; Ahx = NCCCCCC(=O)O

A word on the EC50: it is the concentration that produces a half-maximal response. Lower therefore signals a more potent agent.

A short description of series [1]: Downregulation of JMJD6 protein expression in BALB/c mouse tumor xenografted with human MDA-MB-231 cells assessed as fold change in remaining JMJD6 level at 25 mg/kg, ip administered every 2 days by immunoblotting analysis. The format is functional. Put shortly: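 Tumours taken from xenograft mice dosed with peptide at 25 mg/kg ip every 2 days. […] Three repeats.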
For orientation: A xenograft is tissue or cells of one species grown in another, often human tumour cells in immunodeficient mice.

A short description of series [2]: Toxicity in BALB/c mouse xenografted with human MCF7 cells assessed as change in body weight at 12.5 mg/kg, ip administered every 2 days in presence of 12.5 mg/kg JMJD6 inhibitor. Format: organism-based. The note with it: in vivo, 48 h. Put shortly:
(§1)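 Female BALB/c nude mice carried MCF7 xenografts (5 × 10^6 cells sc, E2 10–2 M brushed every 2 days) and were randomized at about 50 mm3. Peptide was given at 12.5 mg/kg ip every 2 days, and iJMJD6 (DMSO/PBS 1:20) at 12.5 mg/kg ip every other day, alone or combined. Body and organ weights were recorded.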

Series [3] in a line: Toxicity in BALB/c mouse xenografted with human MCF7 cells assessed as change in kidney at 12.5 mg/kg, ip administered every 2 days in presence of 12.5 mg/kg JMJD6 inhibitor. The format is organism-based. The conditions noted are these: in vivo, 48 h. The procedure, abridged:
as §1

Series [4] deals with Mus musculus. The series can be described thus: Downregulation of CCND1 mRNA expression in BALB/c mouse tumor xenografted with human MCF7 cells at 25 mg/kg, ip administered every 2 days by RT-qPCR analysis. Format: functional, organism-based.
Series [5] deals with MDA-MB-231. The series is described as follows: Antitumor activity against human MDA-MB-231 cells xenografted in BALB/c nude mouse assessed as reduction in tumor volume at 12.5 mg/kg, ip administered every 2 days in presence of 50 mg/kg JQ1. The format is functional, organism-based. Put shortly: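 Female BALB/c nude mice given 5 × 10^6 cells sc (MCF7 mice with E2 10^-2 M every 2 days), randomised at ~50 mm3. Peptide 12.5 mg/kg ip (saline) every 2 days, plus JQ1 50 mg/kg ip (DMSO/10% HPBCD 1:10) every 2 days or iJMJD6 12.5 mg/kg ip (DMSO/PBS 1:20). Caliper volume every 2 days; tumours weighed at the end.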

The target of series [6] is T1, von Hippel-Lindau disease tumor suppressor/Bromodomain-containing protein 4 (Homo sapiens) (UniProt O60885+P40337). The series is described as follows: PROTAC activity at VHL/His-tagged BDR4 ET domain (1047 to 1362 residues) (unknown origin) transfected in MCF7 cells assessed as degradation by measuring fold change in remaining BRD4 level at 5 uM incubated for 24 hrs by immunoblotting analysis (reference value: […]). Format: cell-based. For orientation: Immunoblotting shows a protein as a band on a membrane.

Series [7] addresses T1, von Hippel-Lindau disease tumor suppressor/Bromodomain-containing protein 4 (Homo sapiens). The series can be described thus: PROTAC activity at VHL/His-tagged BDR4 ET domain (471 to 730 residues) (unknown origin) transfected in MCF7 cells assessed as degradation by measuring fold change in remaining BRD4 level at 10 uM incubated for 24 hrs by immunoblotting analysis (reference value: […]). The format is cell-based.

For series [8] the target is unchanged. The series is described as follows: PROTAC activity at VHL/His-tagged BDR4 ET domain (601 to 683 residues) (unknown origin) transfected in MCF7 cells assessed as degradation by measuring fold change in remaining BRD4 level at 10 uM incubated for 12 hrs by immunoblotting analysis (reference value: […]). The format is cell-based.
Series [9] has the same target. The series is described as follows: PROTAC activity at VHL/BDR4 ET domain in human MCF7 cells assessed as degradation by measuring fold change in remaining BRD4 level at 10 uM incubated for 12 hrs by immunoblotting analysis (reference value: […]). The format is cell-based.
The target is the same in series [10]. The series is described as follows: PROTAC activity at VHL/His-tagged BDR4 ET domain (1047 to 1362 residues) (unknown origin) transfected in MCF7 cells assessed as degradation by measuring fold change in remaining BRD4 level at 10 uM incubated for 12 hrs by immunoblotting analysis (reference value: […]). The format is cell-based.
A short description of series [11]: Toxicity in BALB/c mouse xenografted with human MDA-MB-231 cells assessed as change in heart weight at 12.5 mg/kg, ip administered every 2 days in presence of 50 mg/kg JQ1. Format: organism-based. The conditions noted are these: in vivo, 48 h. Put shortly:
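Female BALB/c nude mice (4–6 weeks) carried sc MDA-MB-231 xenografts (5 × 10^6 cells) and were randomized at about 50 mm3. Peptide (12.5 mg/kg ip in saline) and JQ1 (50 mg/kg ip, DMSO/10% HPBCD 1:10) were given every 2 days, alone or combined. Body weight was recorded, and heart, liver, spleen, lung and kidney morphology and weight were assessed.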

For series [12], the target named is T2, von Hippel-Lindau disease tumor suppressor/Bifunctional arginine demethylase and lysyl-hydroxylase JMJD6 (Homo sapiens) (UniProt P40337+Q6NYC1). The series is described as follows: PROTAC activity at VHL/JMJD6 in human MCF7 cells assessed as degradation by measuring fold change in remaining JMJD6 level at 10 uM incubated for 24 hrs in presence of TAT by immunoblotting analysis relative to TAT/TAT-PROTAC. Format: cell-based. The procedure, abridged:
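MCF7 cells were left untreated or given TAT, TAT-PROTAC, TAT-PiET or the PROTAC peptide (each 10 μM) for 24 h. Lysates were immunoblotted with β-actin for loading. Three repeats, quantified in the Supporting Table.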

Series [13] has as its target T1, von Hippel-Lindau disease tumor suppressor/Bromodomain-containing protein 4 (Homo sapiens). The series is described as follows: PROTAC activity at VHL/BDR4 ET domain in human MCF7 cells assessed as degradation by measuring fold change in remaining BRD4 level at 10 uM incubated for 24 hrs by immunoblotting analysis (reference value: […]). Format: cell-based.
The target in series [14] is T2, von Hippel-Lindau disease tumor suppressor/Bifunctional arginine demethylase and lysyl-hydroxylase JMJD6 (Homo sapiens). The series is described as follows: Protac activity at VHL/JMJD6 in human MCF7 cells assessed as degradation by measuring fold change in remaining JMJD6 level at 2.5 uM incubated for 24 hrs by immunoblotting analysis (reference value: […]). The format is cell-based.

Series [15] concerns the target T1, von Hippel-Lindau disease tumor suppressor/Bromodomain-containing protein 4 (Homo sapiens). The series can be described thus: PROTAC activity at VHL/BDR4 ET domain in human MCF7 cells assessed as degradation by measuring fold change in remaining BRD4 level at 10 uM incubated for 24 hrs in presence of TAT by immunoblotting analysis relative to TAT/TAT-PROTAC. The format is cell-based. Put shortly:
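MCF7 cells are treated with PROTAC peptide (dose series, or 10 μM over a time course, or 10 μM with or without MG132 10 μM) for up to 24 h. Comparators are TAT, TAT-PiET, or TAT-PROTAC at 10 μM. BRD4 is measured by immunoblot, normalised to β-actin; three repeats.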

Series [16] has the same target. The series is described as follows: PROTAC activity at VHL/BDR4 ET domain in human MCF7 cells assessed as degradation by measuring fold change in remaining BRD4 level at 5 uM incubated for 24 hrs by immunoblotting analysis (reference value: […]). Format: cell-based.
Series [17] has as its system BT-549. The series can be described thus: Cytotoxicity against human BT-549 cells incubated for 1 week by CellTiter 96 Aqueous One Solution based assay. The format is functional, cell-based. The conditions noted are these: BT-549, 168 h. Put shortly:
(§2)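 Cells grown in RPMI-1640 (T47D, BT549) or DMEM (MDA-MB-231) with 10% FBS, 37 °C, 5% CO2. Seeded 2 × 10^3/well, exposed to a gradient concentration of peptide for 1 week. MTS-type reagent added 20 μL per 100 μL medium, 1 h at 37 °C, absorbance read at 490 nm. EC50 derived from the concentration–response curve.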

Series [18] concerns T47D. The series can be described thus: Cytotoxicity against human T47D cells incubated for 1 week by CellTiter 96 Aqueous One Solution based assay. The format is functional, cell-based. The conditions noted are these: 168 h. The procedure, abridged: as §2

Turning to `CC[C@H](C)[C@H](NC(=O)[C@H](Cc1ccc(O)cc1)NC(=O)[C@@H]1C[C@@H](O)CN1C(=O)[C@H](C)NC(=O)[C@@H](NC(=O)CCCCCNC(=O)[C@H](CCC(=O)O)NC(=O)CNC(=O)[C@H](CS)NC(=O)[C@H](CCCCN)NC(=O)[C@H](Cc1ccccc1)NC(=O)[C@H](CCCCN)NC(=O)[C@H](CCC(N)=O)NC(=O)[C@H](CC(N)=O)NC(=O)[C@H](CCCNC(=N)N)NC(=O)[C@H](CCCNC(=N)N)NC(=O)[C@H](CCCNC(=N)N)NC(=O)[C@H](CCCNC(=N)N)NC(=O)[C@H](CCC(N)=O)NC(=O)[C@H](CCCNC(=N)N)NC(=O)[C@H](CCCNC(=N)N)NC(=O)[C@H](CCCCN)NC(=O)[C@H](CCCCN)NC(=O)[C@H](CCCNC(=N)N)NC(=O)CNC(=O)[C@@H](N)Cc1ccc(O)cc1)[C@@H](C)CC)C(=O)O` (H-YGRKKRRQRRRRNQKFKCGE[Ahx]IA[Hyp]YI-OH), the “fold change (FC)” value in [1] is 0.48; in series [6] it was 1.09; in series [7] it was 0.68; in [8], 0.78; in series [9] it was 0.55; in [10], 1.11. Further, the fold change (FC) in series [12] came to 0.61; in [13], 0.26; in series [14], 0.91; in series [15], 0.63; in [16] it was 0.35. The Activity entry in [2], in [3] and in series [11] was “Non-Toxic” each time. In addition, the result in series [4] and in [5] was Active.

Take H-YGRKKRRQRRRRNQKFKCGE-OH: in [1], the “fold change (FC)” value came to 0.98. In addition, the Activity result in [2], in series [3] and in [11] was “Non-Toxic” throughout. The outcome in series [4] and in series [5] was Active. For the same molecule, the EC50 came to 32.3 µM in [17] and 13.3 µM in series [18].
